Results reported in ChEMBL document CHEMBL1121412, “Synthesis and anticancer activity of nitrosourea derivatives of phensuximide” (1980).

What was measured:
Mus musculus [1] = assay: Animal weight difference at the Optimal dose of 100 mg/kg against mouse L1210 Leukemia; dose range ip 200-12.5 mg/kg; type: functional; conditions: route intraperitoneal
Mus musculus [2] = assay: Toxicity against mouse L1210 Leukemia as number of animals survived/number of animals treated at the Optimal dose of 200 mg/kg; 6/6, dose range ip 200-12.5 mg/kg.; type: functional; conditions: route intraperitoneal
Mus musculus [3] = assay: Tested for cures, represents a 30-day survival, ratio of treated and control was reported; dose range ip 200-12.5 mg/kg; type: functional
Mus musculus [4] = assay: Toxicity against Ependymoblastoma Tumor number of animals survived/number of animals treated at the Optimal dose of 12.0 mg/kg; dose range 12-0.75 mg/kg; type: functional
Outline: (§1)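 Mouse ependymoblastoma implanted intracerebrally to test CNS antitumour activity. Groups of 10 mice were dosed on days 1-5 over the stated dose range. Toxicity is scored as survivors on day 5 after the first injection. Activity is given as % T/C at the optimum dose, and a cure is defined as 30-day survival.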

Mus musculus [5] = assay: Animal weight difference at the Optimal dose of 12.0 mg/kg against Ependymoblastoma Tumor; dose range 12-0.75 mg/kg; type: functional
Mus musculus [6] = assay: Tested for cures, represents a 30-day survival, ratio of treated and control against Ependymoblastoma Tumor was reported; dose range 12-0.75 mg/kg; type: functional; outline: as §1
Mus musculus [7] = assay: Tested for cures, represents a 30-day survival, ratio of treated and control was reported; dose range ip 50-6.25 mg/kg; type: functional
Mus musculus [8] = assay: Animal weight difference at the Optimal dose of 25 mg/kg against mouse L1210 Leukemia; dose range ip 50-6.25 mg/kg; conditions: route intraperitoneal
Mus musculus [9] = assay: Toxicity against mouse L1210 Leukemia as number of animals survived/number of animals treated at the Optimal dose of 25 mg/kg; 6/6, dose range ip 50-6.25 mg/kg.; conditions: route intraperitoneal
Mus musculus [10] = assay: Toxicity against mouse L1210 Leukemia as number of animals survived/number of animals treated at the Optimal dose of 200 mg/kg; 5/6, dose range ip 400-12.5 mg/kg.; type: functional; conditions: route intraperitoneal
Mus musculus [11] = assay: Animal weight difference at the Optimal dose of 200 mg/kg against mouse L1210 Leukemia; dose range ip 400-12.5 mg/kg; type: functional; conditions: route intraperitoneal
[12] = test system: L1210 leukemia (Mus musculus); assay: Tested for cures, represents a 30-day survival, ratio of treated and control against L1210 leukemia was reported; dose range ip 400-12.5 mg/kg
Mus musculus [13] = assay: Toxicity against mouse L1210 Leukemia as number of animals survived/number of animals treated at the Optimal dose of 100 mg/kg; 6/6, dose range ip 200-12.5 mg/kg; type: functional; conditions: route intraperitoneal
Mus musculus [14] = assay: Toxicity against mouse L1210 Leukemia as number of animals survived/number of animals treated at the Optimal dose of 50 mg/kg; 6/6, dose range ip 400-12.5 mg/kg.; type: functional; conditions: route intraperitoneal
Mus musculus [15] = assay: Tested for cures, represents a 30-day survival, ratio of treated and control was reported; dose range ip 400-12.5 mg/kg.; type: functional
Mus musculus [16] = assay: Animal weight difference at the Optimal dose of 50 mg/kg against mouse L1210 Leukemia; dose range ip 400-12.5 mg/kg.; conditions: route intraperitoneal
Mus musculus [17] = assay: Tested for cures, represents a 30-day survival, ratio of treated and control against Ependymoblastoma Tumor was reported; dose range 16-2 mg/kg; type: functional; outline: as §1
Mus musculus [18] = assay: Animal weight difference at the Optimal dose of 16.0 mg/kg against Ependymoblastoma Tumor; dose range 16-2 mg/kg
Mus musculus [19] = assay: Toxicity against Ependymoblastoma Tumor number of animals survived/number of animals treated at the Optimal dose of 16.0 mg/kg; dose range 16-2 mg/kg

`CCN(N=O)C(=O)Nc1ccc(C2CC(=O)N(C)C2=O)cc1` (stereo unspecified) showed a T-C (Mus musculus [1]) of -3.8 g, a Ratio (Mus musculus [2]) of 6 and a T/C (Mus musculus [3]) of 126%.

For `CN1C(=O)CC(c2ccc(NC(=O)N(CCCl)N=O)cc2)C1=O` (stereo unspecified), the Ratio (Mus musculus [4]) was 9, the T-C (Mus musculus [5]) was -3.8 g and the T/C (Mus musculus [6]) was 240%. For the same molecule, the T/C (Mus musculus [7]) was 196%, the T-C (Mus musculus [8]) was -4.6 g and the Ratio (Mus musculus [9]) was 6.

`CCCCN(N=O)C(=O)Nc1ccc(C2CC(=O)N(C)C2=O)cc1` (stereo unspecified) showed a Ratio (Mus musculus [10]) of 5, a T-C (Mus musculus [11]) of -2.8 g and a T/C [12] of 120%.

`CN(N=O)C(=O)Nc1ccc(C2CC(=O)N(C)C2=O)cc1` (stereo unspecified) gave a Ratio (Mus musculus [13]) of 6, a T-C (Mus musculus [1]) of -1.2 g and a T/C (Mus musculus [3]) of 127%.

Molecule `CCCN(N=O)C(=O)Nc1ccc(C2CC(=O)N(C)C2=O)cc1` (stereo unspecified) has a Ratio (Mus musculus [14]) of 6, a T/C (Mus musculus [15]) of 109% and a T-C (Mus musculus [16]) of 0.8 g.

`O=NN(CCCl)C(=O)NCCCl` [CARMUSTINE] showed a T/C (Mus musculus [17]) of 300%, a T-C (Mus musculus [18]) of -3.4 g and a Ratio (Mus musculus [19]) of 10.
